Most compounds without a hit are left out; they make up all but 2.1% or so of the library.
NOD2-RIPK2 inh – NOD2-RIPK2 protein interaction inhibition | 360,000 tested, 0.38% active | AID 624267 | O43353 | inhibition, % at 4.98 µM | CHO BLA complementation NOD2-RIPK2, CCF4 ratio; in the data active = inhibition above about 21%
Target sequence (O43353 whole entry, looked up): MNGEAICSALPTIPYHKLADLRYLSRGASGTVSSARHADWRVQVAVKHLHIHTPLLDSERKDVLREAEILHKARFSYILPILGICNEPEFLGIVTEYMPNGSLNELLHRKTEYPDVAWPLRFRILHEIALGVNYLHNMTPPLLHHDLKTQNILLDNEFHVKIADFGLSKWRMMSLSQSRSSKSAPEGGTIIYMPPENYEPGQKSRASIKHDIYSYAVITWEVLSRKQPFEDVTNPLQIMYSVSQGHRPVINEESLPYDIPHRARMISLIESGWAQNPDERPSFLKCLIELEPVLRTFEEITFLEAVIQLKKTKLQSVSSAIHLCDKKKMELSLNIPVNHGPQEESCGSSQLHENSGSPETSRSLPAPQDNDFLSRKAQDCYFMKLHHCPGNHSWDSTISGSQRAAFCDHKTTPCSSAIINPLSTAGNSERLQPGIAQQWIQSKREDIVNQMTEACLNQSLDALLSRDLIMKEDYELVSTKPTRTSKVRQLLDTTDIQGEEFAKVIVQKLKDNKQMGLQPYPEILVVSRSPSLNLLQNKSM
TLR9-MyD88 inh – inhibitors of human TLR9-MyD88 binding; AID 504734; CHO BLA complementation TLR9-MyD88, CCF4 FRET ratio; 340,000 tested, 0.21% active; inhibition, % at 4.98 µM; Q9NR96+Q99836;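 active = inhibition above the mean over all tested compounds plus 3 SD, cut at about 21% in these data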
MC4R barr agon – agonists of human melanocortin 4 receptor (MC4R) beta-arrestin; U2OS MC4R beta-arrestin complementation, luminescence; percent of melanotan II response, DMSO zero; activation, % at 8.9 µM; 360,000 tested, 0.98% active;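 active = activation above a per-plate cutoff, the mean activation of sample wells on that plate plus 3 SD, cut at about 8% in these data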
MIN6 prolif – induces beta-cell replication in MIN6 cells | 330,000 tested, 0.29% active | MIN6 cells proliferation, ATPlite luminescence, 48 h; cells starved in 0.2% serum; 100% = growth in 10% serum | proliferation, % at 10 µM;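 active = compounds whose signal lies at least 3.5 SD above the mean of all wells on their plate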
MC4R antag cAMP – human MC4R antagonism in cAMP assay | MC4R-expressing cells, MTII-stimulated cAMP, LANCE TR-FRET | 360,000 tested, 0.48% active | inhibition, % at 6.5 µM | P32245;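 active = inhibition above its plate's cutoff, the mean of tested wells on that plate plus 3 SD, cut at about 29% in these data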
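Test system: U2OS cells stably expressing human melanocortin 4 receptor (MC4R); also added: Melanotan II challenge; compound: 6.5 µM single dose; timing: 30-min compound preincubation, 1-h Melanotan II challenge, 1-h detection, room temperature; signal: Eu-cAMP/anti-cAMP TR-FRET, emission 671 nm; repeats: one well per compound, no replicates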
TLR4-MyD88 BLA – blocks binding of human TLR4 to MyD88; HeLa CL3-4 TLR4/MyD88 BLA complementation, FRET ratio; inhibition, % at 8.4 µM; 200,000 tested, 0.18% active; AID 861; in the data active = inhibition above about 25%
MC4R barr conf – human MC4R beta-arrestin agonism confirmation; shares compounds with MC4R barr agon; U2OS MC4R beta-arrestin recruitment, luminescence; scaled DMSO 0%, Melanotan II 100%; activation, % at 8.9 µM; 2,400 tested, 31% active; AID 602192;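 active = mean activation across replicates above the hit cutoff set in the earlier primary screen, cut at about 8% in these data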
MOR DOR agonist – OPRM1-OPRD1 heterodimer agonism counter-screen; shares compounds with MC4R barr agon; U2OS PathHunter beta-arrestin, beta-gal luminescence; percent of deltorphin B response, DMSO zero; activation, % at 9.2 µM; 2,400 tested, 5.8% active;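 active = mean activation across replicates exceeds the hit threshold derived in the earlier primary screen, cut at about 18% in these data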
A number is an active result.

O=C1c2ccccc2C(=O)N1c1nccs1 was read as NOD2-RIPK2 inh inactive, TLR9-MyD88 inh inactive, MC4R barr agon inactive and MC4R antag cAMP inactive.
For COc1ccc(N(C)S(=O)(=O)c2ccc(Cl)c(C(=O)NNC(=O)c3ccccc3O)c2)cc1 the results were NOD2-RIPK2 inh inactive, TLR9-MyD88 inh inactive, MC4R barr agon inactive, MIN6 prolif inactive and MC4R antag cAMP inactive.
`O=C1CCc2cc(NS(=O)(=O)c3ccc(Cl)cc3)cc3c2N1CC3` gave NOD2-RIPK2 inh inactive, TLR9-MyD88 inh inactive, MC4R barr agon inactive, MIN6 prolif inactive and MC4R antag cAMP inactive.
Cc1nnc(SCC(=O)Nc2nccs2)o1 was read as NOD2-RIPK2 inh inactive, TLR9-MyD88 inh inactive, MC4R barr agon inactive, MIN6 prolif inactive and MC4R antag cAMP inactive.
For COc1ccc(NC(=O)c2cc(Br)ccc2Cl)c([N+](=O)[O-])c1 the results were NOD2-RIPK2 inh inactive, TLR9-MyD88 inh inactive, MC4R barr agon 11, MIN6 prolif inactive, MC4R antag cAMP inactive, TLR4-MyD88 BLA inactive, MC4R barr conf inactive and MOR DOR agonist inactive.
C=CCn1c(SCC(=O)NC(=O)NCc2ccco2)nc2sc(C)c(C)c2c1=O was read as NOD2-RIPK2 inh inactive, TLR9-MyD88 inh inactive, MC4R barr agon 11, MIN6 prolif inactive, MC4R antag cAMP inactive, TLR4-MyD88 BLA inactive, MC4R barr conf 10 and MOR DOR agonist inactive.
CCc1nc2ccccc2c(C(=O)Nc2cccc(C)c2)c1C was read as NOD2-RIPK2 inh inactive, TLR9-MyD88 inh inactive, MC4R barr agon inactive, MIN6 prolif inactive and MC4R antag cAMP inactive.
C=CCN1C(=O)c2ccc(C(=O)N3CCN(S(=O)(=O)c4ccccc4Br)CC3)cc2C1=O was read as NOD2-RIPK2 inh inactive, TLR9-MyD88 inh inactive, MC4R barr agon inactive, MIN6 prolif inactive and MC4R antag cAMP inactive.
For CC1CCc2c(sc(NC(=O)CSc3nnc(-c4ccccc4)o3)c2C#N)C1 (configuration not stated) the results were NOD2-RIPK2 inh inactive, TLR9-MyD88 inh inactive, MC4R barr agon inactive, MIN6 prolif inactive, MC4R antag cAMP inactive and TLR4-MyD88 BLA inactive.
For CCCCn1c(N)c(N(CC(C)C)C(=O)c2cc(-c3ccncc3)nc3ccccc23)c(=O)[nH]c1=O the results were NOD2-RIPK2 inh inactive, TLR9-MyD88 inh inactive, MC4R barr agon inactive, MIN6 prolif inactive and MC4R antag cAMP inactive.
`Cc1ccc(S(=O)(=O)N(C)Cc2ccc(C(=O)N/N=C/c3ccc(OC(F)F)cc3)cc2)cc1` gave NOD2-RIPK2 inh inactive, TLR9-MyD88 inh inactive, MC4R barr agon 25, MIN6 prolif inactive, MC4R antag cAMP inactive, TLR4-MyD88 BLA inactive, MC4R barr conf inactive and MOR DOR agonist inactive.
`N#Cc1ccccc1OCC(=O)Nc1c(C(=O)C2CC2)oc2ccccc12` gave NOD2-RIPK2 inh inactive, TLR9-MyD88 inh inactive, MC4R barr agon 22, MIN6 prolif inactive, MC4R antag cAMP inactive, TLR4-MyD88 BLA inactive, MC4R barr conf 8.9 and MOR DOR agonist inactive.
For CCOC(=O)CC(=O)CSc1ncnc2c1nnn2-c1ccccc1 the results were NOD2-RIPK2 inh inactive, TLR9-MyD88 inh inactive, MC4R barr agon inactive, MIN6 prolif inactive and MC4R antag cAMP inactive.
Screening COc1ccc(NC(=O)c2cc(-c3ccco3)on2)c(OC)c1 returned NOD2-RIPK2 inh inactive, TLR9-MyD88 inh inactive, MC4R barr agon 10, MIN6 prolif inactive, MC4R antag cAMP inactive, MC4R barr conf inactive and MOR DOR agonist inactive.
For Cn1c(CNC(=O)c2ccc(Cl)cc2)nnc1SCC(=O)Nc1sc2c(c1C#N)CCCC2 the results were NOD2-RIPK2 inh inactive, TLR9-MyD88 inh inactive, MC4R barr agon 17, MIN6 prolif inactive, MC4R antag cAMP inactive, TLR4-MyD88 BLA inactive, MC4R barr conf inactive and MOR DOR agonist inactive.
`CCOC(=O)c1ccc(NC(=S)Nc2cccc(C)n2)cc1` gave NOD2-RIPK2 inh inactive, TLR9-MyD88 inh inactive, MC4R barr agon 22, MIN6 prolif inactive, MC4R antag cAMP inactive, TLR4-MyD88 BLA inactive, MC4R barr conf inactive and MOR DOR agonist inactive.
Cc1noc(C)c1COc1cccc(C(=O)OCC(=O)NC(=O)c2ccc(OC(F)F)cc2)c1 was read as NOD2-RIPK2 inh inactive, TLR9-MyD88 inh inactive, MC4R barr agon 25, MIN6 prolif inactive, MC4R antag cAMP inactive, TLR4-MyD88 BLA inactive, MC4R barr conf inactive and MOR DOR agonist inactive.
CC(=O)Nc1c(C(=O)C2CC2)oc2ccccc12 was read as NOD2-RIPK2 inh inactive, TLR9-MyD88 inh inactive, MC4R barr agon inactive, MIN6 prolif inactive, MC4R antag cAMP inactive and TLR4-MyD88 BLA inactive.
For Cc1cccc(NC(=O)C2(C)CC3c4ccccc4C2c2ccccc23)c1 (configuration not stated) the results were NOD2-RIPK2 inh inactive, TLR9-MyD88 inh inactive, MC4R barr agon 17, MIN6 prolif inactive, MC4R antag cAMP inactive, TLR4-MyD88 BLA inactive, MC4R barr conf inactive and MOR DOR agonist inactive.
For COc1ccc(-c2nc(C#N)c(NCc3ccccc3Cl)o2)cc1OC the results were NOD2-RIPK2 inh inactive, TLR9-MyD88 inh inactive, MC4R barr agon 13, MIN6 prolif inactive, MC4R antag cAMP inactive, TLR4-MyD88 BLA inactive, MC4R barr conf inactive and MOR DOR agonist inactive.
Cc1ccc(Oc2ccc(Cl)cc2NC(=O)c2ccc(F)cc2F)cc1 was read as NOD2-RIPK2 inh inactive, TLR9-MyD88 inh inactive, MC4R barr agon 11, MIN6 prolif inactive, MC4R antag cAMP inactive, TLR4-MyD88 BLA inactive, MC4R barr conf inactive and MOR DOR agonist inactive.
`O=C(Nc1ccccc1Oc1ccccc1)c1cc([N+](=O)[O-])ccc1Cl` gave NOD2-RIPK2 inh inactive, TLR9-MyD88 inh inactive, MC4R barr agon 14, MIN6 prolif inactive, MC4R antag cAMP inactive, TLR4-MyD88 BLA inactive, MC4R barr conf inactive and MOR DOR agonist inactive.
Cc1nn(-c2nc3ccccc3s2)c(C)c1Oc1ccccc1O was read as NOD2-RIPK2 inh inactive, TLR9-MyD88 inh inactive, MC4R barr agon 21.9, MIN6 prolif inactive, MC4R antag cAMP inactive, TLR4-MyD88 BLA inactive, MC4R barr conf inactive and MOR DOR agonist inactive.
`O=C(COC(=O)c1ccccc1NC(=O)c1ccco1)NCCC1=CCCCC1` gave NOD2-RIPK2 inh inactive, TLR9-MyD88 inh inactive, MC4R barr agon 14, MIN6 prolif inactive, MC4R antag cAMP inactive, TLR4-MyD88 BLA inactive, MC4R barr conf inactive and MOR DOR agonist inactive.
For COc1ccc(CC(N)c2csc(NC(=O)Nc3ccccc3Oc3ccccc3)n2)cc1 (configuration not stated) the results were NOD2-RIPK2 inh inactive, MC4R barr agon 12, MC4R antag cAMP inactive, MC4R barr conf inactive and MOR DOR agonist 21.

Bioassay records deposited in PubChem by several laboratories.
